Measurements published in ChEMBL document CHEMBL3352168, “Potent, orally available, selective COX-2 inhibitors based on 2-imidazoline core” (Eur J Med Chem, 2014).

Legend:
[1] = target: T1, Prostaglandin G/H synthase 2 (Homo sapiens, UniProt P35354); assay: Inhibition of human recombinant COX2 using fluorometric substrate by fluorescent inhibitor screening assay
T1 sequence (P35354 whole entry): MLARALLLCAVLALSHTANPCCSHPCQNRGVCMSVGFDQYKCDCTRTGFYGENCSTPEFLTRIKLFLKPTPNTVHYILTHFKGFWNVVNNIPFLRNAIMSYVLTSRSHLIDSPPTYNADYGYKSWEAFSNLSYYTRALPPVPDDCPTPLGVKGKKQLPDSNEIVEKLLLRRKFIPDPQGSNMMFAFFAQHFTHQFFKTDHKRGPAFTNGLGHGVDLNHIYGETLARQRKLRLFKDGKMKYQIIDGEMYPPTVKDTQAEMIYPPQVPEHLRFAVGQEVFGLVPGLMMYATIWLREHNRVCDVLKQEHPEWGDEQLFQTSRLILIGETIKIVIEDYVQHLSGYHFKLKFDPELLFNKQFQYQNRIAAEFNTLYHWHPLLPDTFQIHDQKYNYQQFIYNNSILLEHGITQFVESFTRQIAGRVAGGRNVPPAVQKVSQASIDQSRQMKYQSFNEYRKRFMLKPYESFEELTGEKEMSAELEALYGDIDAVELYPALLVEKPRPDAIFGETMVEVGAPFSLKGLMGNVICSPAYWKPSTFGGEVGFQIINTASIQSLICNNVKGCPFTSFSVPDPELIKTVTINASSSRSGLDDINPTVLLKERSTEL
In short: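 Human recombinant COX-2 in 100 mM Tris-HCl pH 8.0 with heme and ADHP fluorometric substrate; inhibitor added at final […] (units as printed) from DMSO stocks; reaction started with arachidonic acid, 2 min at room temperature. Resorufin fluorescence read at ex 535/em 590 nm; % inhibition vs no-inhibitor activity; IC50 from concentration–inhibition curve, triplicate determinations.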

[2] = target: T2, Prostaglandin G/H synthase 1 (Ovis aries) (UniProt P05979); assay: Inhibition of ovine COX1 using fluorometric substrate at 100 uM by fluorescent inhibitor screening assay
T2 sequence (whole entry): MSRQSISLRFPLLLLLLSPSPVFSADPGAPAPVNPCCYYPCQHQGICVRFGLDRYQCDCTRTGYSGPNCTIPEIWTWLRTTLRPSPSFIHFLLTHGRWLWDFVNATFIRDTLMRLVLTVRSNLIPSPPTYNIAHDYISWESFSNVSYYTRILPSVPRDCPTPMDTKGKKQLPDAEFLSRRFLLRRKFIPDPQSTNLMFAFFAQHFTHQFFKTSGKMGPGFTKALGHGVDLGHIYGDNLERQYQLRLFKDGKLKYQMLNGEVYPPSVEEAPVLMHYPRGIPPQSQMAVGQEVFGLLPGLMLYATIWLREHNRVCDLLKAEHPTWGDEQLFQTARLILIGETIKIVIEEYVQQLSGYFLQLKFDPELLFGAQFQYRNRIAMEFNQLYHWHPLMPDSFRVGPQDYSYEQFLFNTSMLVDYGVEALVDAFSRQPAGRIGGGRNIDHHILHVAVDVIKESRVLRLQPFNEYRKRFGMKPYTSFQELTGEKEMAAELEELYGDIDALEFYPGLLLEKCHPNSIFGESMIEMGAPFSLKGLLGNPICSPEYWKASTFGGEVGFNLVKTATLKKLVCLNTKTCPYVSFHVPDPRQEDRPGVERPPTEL

[3] = target: T3, Prostaglandin G/H synthase 1 (Ovis aries, UniProt P05979); assay: Inhibition of ovine COX1 using fluorometric substrate by fluorescent inhibitor screening assay
T3 sequence (P05979 whole entry): T2 sequence (whole entry)
In short: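 Ovine COX-1 in 100 mM Tris-HCl pH 8.0 with heme and ADHP fluorometric substrate; inhibitor from DMSO stock, reaction started by arachidonic acid, 2 min at room temperature. Resorufin fluorescence read at ex 535/em 590 nm; percent inhibition calculated against uninhibited activity; reported as % inhibition at 100 (units as printed).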

Row | IC50 [1] [µM] | inhibition [2] [%] | IC50 [3] [µM] | Compound
1 | > 10 |  |  | COc1cc(C2=NCCN2c2ccc(S(N)(=O)=O)cc2)ccc1F
2 | > 10 | -1.6 |  | COc1ccc(C2=NCCN2c2ccc(S(C)(=O)=O)cc2)cc1F
3 | > 10 | -4.3 |  | COc1cc(C2=NCCN2c2ccc(S(C)(=O)=O)cc2)ccc1F
4 | > 10 | 0.7 |  | CS(=O)(=O)c1ccc(N2CCN=C2c2cccc(F)c2)cc1
5 | > 10 | 1.2 |  | COc1ccc(C2=NCCN2c2ccc(S(C)(=O)=O)cc2)cc1Cl
6 | > 10 | 9.2 |  | CS(=O)(=O)c1ccc(N2CCN=C2c2ccc(F)c(F)c2)cc1
7 | 6.9 | 11.4 |  | NS(=O)(=O)c1ccc(N2CCN=C2c2ccc(F)cc2)cc1

The next lines start with the molecule.

Row | Compound | IC50 [1] [µM] | inhibition [2] [%] | IC50 [3] [µM]
8 | CC1CN(c2ccc(S(C)(=O)=O)cc2)C(c2ccc(Cl)cc2)=N1 (racemic) | > 10 | -5.2 | 
9 | Cc1cn(-c2ccc(S(C)(=O)=O)cc2)c(-c2ccc(Cl)cc2)n1 |  |  | > 100
10 | CS(=O)(=O)c1ccc(N2CCN=C2c2cccc(Cl)c2)cc1 | 8.1 | 1.4 | 
11 | CC1CN(c2ccc(S(N)(=O)=O)cc2)C(c2cccc(Br)c2)=N1 (racemic) | > 10 | 20.2 | 
12 | CS(=O)(=O)c1ccc(N2CCN=C2c2ccc(Cl)c(C(F)(F)F)c2)cc1 | 3.6 | 4.7 | 
13 | CC1CN(c2ccc(S(C)(=O)=O)cc2)C(c2cccc(Br)c2)=N1 (racemic) | > 10 | 11.1 | 
14 | CC1CN(c2ccc(S(C)(=O)=O)cc2)C(c2ccc(F)cc2)=N1 (racemic) | > 10 | 6.3 | 
15 | CC1CN(c2ccc(S(N)(=O)=O)cc2)C(c2ccc(Cl)cc2)=N1 (racemic) | > 10 | 3.2 | 
